These results are taken from ChEMBL document CHEMBL1140779, “Trisubstituted 1,2,4-triazoles as ligands for the ghrelin receptor: on the significance of the orientation and substitution at position 3” (Bioorg Med Chem Lett, 2008).

As a reminder, the IC50 is the point on the concentration scale where inhibition reaches its midpoint. Usually Kb stands for the affinity of an antagonist, worked out from how it opposes an agonist. Usually EC50 stands for the concentration at which the effect is half-maximal.

The target of assay [1] is T1, Growth hormone secretagogue receptor type 1 (Homo sapiens, UniProt Q92847). Put plainly: Agonist activity at human GHSR1a receptor expressed in CHO cells assessed as intracellular calcium mobilization at 10 uM relative to ghrelin. The format is functional, cell-based. The gist of the method:
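Transiently electroporated hGHS-R1a CHO cells loaded with Fluo-4AM; compound at 10 µM, triplicate, at least 2 independent experiments; fluorescence rise (485/525 nm, 60 s read) compared with buffer-only basal; maximal output taken as that of 0.1 µM ghrelin.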
On the technique in general: Calcium flux is commonly read through the fluorescence of an indicator in the cells.

Assay [2] deals with T1, Growth hormone secretagogue receptor type 1. The assay can be described thus: Displacement of [125I]His9-ghrelin from human GHSR1a receptor expressed in LLC PK1 cells. The format is cell-based. In general terms: In a radioligand displacement assay an active substance lowers the binding of a labelled ligand.
For assay [3] the target is unchanged. Put plainly: Antagonist activity at human GHSR1a receptor expressed in CHO cells assessed as intracellular calcium mobilization.
Assay [4] shares this target. Put plainly: Antagonist activity at human GHSR1a receptor expressed in CHO cells assessed as reduction of ghrelin-induced intracellular calcium mobilization. The format is functional, cell-based.
The target is the same in assay [5]. Put plainly: Agonist activity at human GHSR1a receptor expressed in CHO cells assessed as intracellular calcium mobilization. The format is functional, cell-based.

T1 sequence (Q92847 whole entry): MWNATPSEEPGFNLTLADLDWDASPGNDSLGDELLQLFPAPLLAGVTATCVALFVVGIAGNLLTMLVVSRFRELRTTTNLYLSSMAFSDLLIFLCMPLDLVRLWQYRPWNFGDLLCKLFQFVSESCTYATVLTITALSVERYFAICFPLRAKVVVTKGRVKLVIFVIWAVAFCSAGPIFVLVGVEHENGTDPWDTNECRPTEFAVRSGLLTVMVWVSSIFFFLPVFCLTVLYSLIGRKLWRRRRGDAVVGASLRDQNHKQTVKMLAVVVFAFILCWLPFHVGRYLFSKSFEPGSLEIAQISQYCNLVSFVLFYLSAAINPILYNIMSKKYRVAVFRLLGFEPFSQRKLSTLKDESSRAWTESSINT

As to `COc1ccc(Cn2c(Cc3ccccc3)nnc2[C@@H](Cc2c[nH]c3ccccc23)NC(=O)C(C)(C)N)c(OC)c1`, the Activity in assay [1] was 0%.
In assay [2], `COc1ccc(Cn2c(CCc3c[nH]c4ccccc34)nnc2[C@H](Cc2c[nH]c3ccccc23)NC(=O)C(C)(C)N)cc1` displayed an IC50 of 140 nM. In assay [1], the Activity was determined as 31%.
With `COc1ccc(Cn2c(CCc3c[nH]c4ccccc34)nnc2[C@H](Cc2c[nH]c3ccccc23)NC(=O)[C@@H]2CCCN2)cc1`, in assay [2], the IC50 worked out at 650 nM. The Activity in assay [1] is 0%. Moreover, in assay [3], the Kb was 440 nM.
Consider `COc1ccc(Cn2c(CCc3c[nH]c4ccccc34)nnc2[C@@H](Cc2ccccc2)NC(=O)C(C)(C)N)cc1`, for which the IC50 in assay [2] was found to be 200 nM. Also, the Activity in assay [1] was 6%.
`COc1ccc(Cn2c(CCc3c[nH]c4ccccc34)nnc2[C@H](Cc2c[nH]c3ccccc23)NC(=O)C(C)(C)N)c(OC)c1`: the Activity in assay [1] was 4%. Besides, in assay [4], the half-inhibitory concentration (IC50) stood at 3200 nM and the Kb was determined as 69 nM.
Turning to `COc1ccc(Cn2c(CCc3ccccc3)nnc2[C@@H](Cc2c[nH]c3ccccc23)NC(=O)C(C)(C)N)cc1`, the Activity in assay [1] was 2%. For the same compound, the half-maximal inhibitory concentration (IC50) in assay [4] was 275 nM.
Regarding `COc1ccc(Cn2c(CCc3c[nH]c4ccccc34)nnc2[C@@H](CC(=O)OCc2ccccc2)NC(=O)C(C)(C)N)cc1`, the IC50 in assay [2] stood at 450 nM. In addition, the Activity in assay [1] stood at 5%.
Take `COc1ccc(Cn2c(CCc3ccccc3)nnc2[C@@H](Cc2c[nH]c3ccccc23)NC(=O)C(C)(C)N)c(OC)c1`: the Activity in assay [1] came to 0%. In addition, the IC50 in assay [4] is 800 nM.
The corresponding values for `COc1ccc(Cn2c(CCc3c[nH]c4ccccc34)nnc2[C@@H](Cc2c[nH]c3ccccc23)NC(=O)C(C)(C)N)c(OC)c1` are 0% and 620 nM.
As for `COc1ccc(Cn2c(Cc3ccccc3)nnc2[C@H](Cc2c[nH]c3ccccc23)NC(=O)C(C)(C)N)cc1`, in assay [2], the IC50 was > 1000 nM. Also, the Activity in assay [1] is 5%.
For `COc1ccc(Cn2c(CCc3c[nH]c4ccccc34)nnc2[C@@H](Cc2c[nH]c3ccccc23)NC(=O)[C@@H]2CCCN2)cc1`, the Kb in assay [3] was found to be 6 nM.
In assay [2], `COc1ccc(Cn2c(CCc3c[nH]c4ccccc34)nnc2[C@@H](Cc2c[nH]c3ccccc23)NC(=O)c2ccccn2)cc1` yielded a half-maximal inhibitory concentration (IC50) of 8 nM. Moreover, the Activity in assay [1] is 0%.
As for `COc1ccc(Cn2c(CCc3ccccc3)nnc2[C@H](Cc2c[nH]c3ccccc23)NC(=O)C(C)(C)N)cc1`, the IC50 in assay [2] is > 1000 nM. In addition, the Activity in assay [1] came to 0%.
The corresponding values for `COc1ccc(Cn2c(CCCc3ccccc3)nnc2[C@H](Cc2c[nH]c3ccccc23)NC(=O)C(C)(C)N)cc1` are > 1000 nM and 17%.
With `COc1ccc(Cn2c(Cc3ccccc3)nnc2[C@@H](Cc2c[nH]c3ccccc23)NC(=O)C(C)(C)N)cc1`, in assay [1], the Activity was determined as 9%. In addition, in assay [4], the IC50 was 870 nM and the Kb was determined as 19 nM.
On to `COc1ccc(Cn2c(Cc3ccccc3)nnc2[C@@H](Cc2ccccc2)NC(=O)C(C)(C)N)cc1`, for which the IC50 in assay [2] was > 1000 nM. The Activity in assay [1] worked out at 6%.
`COc1ccc(Cn2c(CCc3c[nH]c4ccccc34)nnc2[C@H](Cc2c[nH]c3ccccc23)NC(=O)C2CCOCC2)cc1` had an IC50 in assay [2] of 1300 nM. Moreover, the Activity in assay [1] came out at 0%. In addition, the EC50 in assay [5] stood at 24 nM.
In turn, `COc1ccc(Cn2c(CCc3c[nH]c4ccccc34)nnc2[C@@H](COCc2ccccc2)NC(=O)C(C)(C)N)cc1` yielded an IC50 in assay [2] of 800 nM. Further, in assay [1], the Activity was 0%.
In assay [2], `COc1ccc(Cn2c(CCc3c[nH]c4ccccc34)nnc2[C@H](Cc2c[nH]c3ccccc23)NC(=O)C2CCNCC2)cc1` returned an IC50 of 7 nM. Moreover, in assay [1], the Activity worked out at 100%. Also, the EC50 in assay [5] worked out at 32 nM.
For `COc1ccc(Cn2c(CCc3c[nH]c4ccccc34)nnc2[C@@H](Cc2c[nH]c3ccccc23)NC(=O)C(C)(C)N)cc1`, the IC50 in assay [4] is 190 nM.
In the case of `COc1ccc(Cn2c(CCc3ccccc3)nnc2[C@H](Cc2c[nH]c3ccccc23)NC(=O)C(C)(C)N)c(OC)c1`, in assay [2], the IC50 amounted to 450 nM. The Activity in assay [1] amounted to 4%.
For `COc1ccc(Cn2c(CCCc3ccccc3)nnc2[C@@H](Cc2c[nH]c3ccccc23)NC(=O)C(C)(C)N)cc1`, the Activity in assay [1] stood at 0%. For the same compound, the concentration for half-maximal inhibition (IC50) in assay [4] worked out at 600 nM.
In the case of `COc1ccc(Cn2c(Cc3ccccc3)nnc2[C@H](Cc2c[nH]c3ccccc23)NC(=O)C(C)(C)N)c(OC)c1`, the IC50 in assay [2] is > 1000 nM. Besides, in assay [1], the Activity amounted to 11%.
The compound `COc1ccc(Cn2c(CCc3c[nH]c4ccccc34)nnc2[C@@H](Cc2c[nH]c3ccccc23)NC(=O)C2CCOCC2)cc1` showed an IC50 in assay [2] of 45 nM. In assay [1], the Activity was found to be 2%. Moreover, the EC50 in assay [5] is 24 nM.
